# Assay results pooled from the literature.
# Each line is one published result; the experiments were not run side by side.
SMILES,method,matrix,pH,pKa
CC(C)CC(=O)N1CCC[C@H](COc2cccc3c2C(N)=NS(=O)(=O)N3)C1,,,,6.31
C=CC(=O)N(C)CCOc1c(N)ncnc1-c1cc(F)cc(NC(=O)c2ccc(C3CC3)cc2F)c1C,,,,4.1
CCn1c(C(=O)N(C2CC2)C2CC2)cc2c3c(ncn3C)c(Nc3cc(C)n(C)n3)nc21,,,,4
COc1ccccc1Oc1c(NS(=O)(=O)c2ccc(C(C)(C)C)cc2)nc(-c2ncccn2)nc1OCCO,,,,5.11
Cc1cc(Cl)cc(S(C)(=O)=O)c1NC(=O)c1cc(Br)nn1-c1ncccc1Cl,potentiometric,,,8.95
CC#Cc1cncc(-c2ccc3c(c2)[C@@]2(N=C(C)C(N)=N2)[C@]2(CC[C@H](OC)CC2)C3)c1,,,,6.4
CS(=O)(=O)N1CCN(Cc2cc3nc(-c4cccc5[nH]ncc45)nc(N4CCOCC4)c3s2)CC1,,,,4.24
O=C1c2c(O)cc(O)cc2O[C@H](c2cc(O)c(O)c(O)c2)[C@H]1O,absorbance,aqueous buffer,pH 3.1,7.9
COc1ccc(S(=O)(=O)N/N=C/c2cccc(C(=O)O)c2)cc1OC,,aqueous buffer,,6.69
COc1cccc(C=CCC(=O)O)c1OC,,,,~4.2
COC(=O)c1ccc(/C=N/NS(=O)(=O)c2ccc(OC)c(OC)c2)cc1,,aqueous buffer,,6.86
CC(C)(C)CCN1CC2C(CNC(=O)c3cc(Cl)cc(Cl)c3)C2C1 (stereo not shown),,,,8.1
Cc1cnc(N2CC3(CCOCC3)C2)c(C(=O)Nc2ccc(C(=O)N3CCc4cc(C(=O)Nc5c(C)cccc5F)sc4-c4ccccc43)cc2)c1,,,,4.8
